Assay results published in ChEMBL document CHEMBL1125832, “Synthesis and dopaminergic activity of 3-substituted 1-(aminomethyl)-3,4-dihydro-5,6-dihydroxy-1H-2-benzopyrans: characterization of an auxiliary binding region in the D1 receptor” (J Med Chem, 1991).
pEC50, pKi: −log10 of the molar value.

Experiments:
D(2) dopamine receptor [1] = biological target: T1, D(2) dopamine receptor (Rattus norvegicus, UniProt P61169); assay: Binding affinity using [3H]-spiperone radioligand competitive binding assay against dopamine receptor D2
Outline: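 Rat striatal membranes in Tris pH 7.4 buffer with salts and ascorbate. [3H]spiperone at 300 pM final; nonspecific binding with 10 μM YM-09151-2. Incubated 20 min at 37 °C, then filtered. Ki derived from IC50 by Cheng-Prusoff.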

D(2) dopamine receptor [2] = biological target: T1, D(2) dopamine receptor; assay: Concentration required to inhibit 50% dopamine receptor D2 in a cell free homogenate of intermediate lobe of pituitary gland; type: functional
[3] = biological target: T2, 5-hydroxytryptamine receptor 1A (Rattus norvegicus, UniProt P19327); assay: Binding affinity towards 5-hydroxytryptamine 1A receptor using [3H]8-OH-DPAT as radioligand in competitive binding assay
T2 sequence (P19327 whole entry): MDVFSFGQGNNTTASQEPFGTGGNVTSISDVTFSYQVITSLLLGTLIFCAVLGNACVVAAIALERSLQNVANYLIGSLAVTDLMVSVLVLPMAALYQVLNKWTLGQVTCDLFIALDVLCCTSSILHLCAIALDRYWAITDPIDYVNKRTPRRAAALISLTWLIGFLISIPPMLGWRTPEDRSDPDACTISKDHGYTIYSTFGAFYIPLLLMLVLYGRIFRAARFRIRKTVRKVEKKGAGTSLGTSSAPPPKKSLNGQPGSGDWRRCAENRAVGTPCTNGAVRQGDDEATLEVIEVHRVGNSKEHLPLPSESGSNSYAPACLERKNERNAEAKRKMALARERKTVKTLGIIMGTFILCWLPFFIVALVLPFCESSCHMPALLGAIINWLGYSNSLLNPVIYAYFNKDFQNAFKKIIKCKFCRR
Outline: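 Rat anterior cortex membranes, pelleted and preincubated 30 min at 37 °C in 50 mM Tris-HCl pH 7.7, 4 mM CaCl2, 10 μM pargyline. Label [3H]8-OH-DPAT, 800 pM final; nonspecific binding with 10 μM spiroxatrine. Ki derived from IC50 by Cheng-Prusoff; mean with SEM range.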

[4] = biological target: T3, Adrenergic receptor alpha-1 (Rattus norvegicus, UniProt P15823+P23944+P43140); assay: Binding affinity towards alpha-1 adrenergic receptor using [3H]prazosin as radioligand in competitive binding assay; type: protein assay
T3 sequence (P15823 whole entry): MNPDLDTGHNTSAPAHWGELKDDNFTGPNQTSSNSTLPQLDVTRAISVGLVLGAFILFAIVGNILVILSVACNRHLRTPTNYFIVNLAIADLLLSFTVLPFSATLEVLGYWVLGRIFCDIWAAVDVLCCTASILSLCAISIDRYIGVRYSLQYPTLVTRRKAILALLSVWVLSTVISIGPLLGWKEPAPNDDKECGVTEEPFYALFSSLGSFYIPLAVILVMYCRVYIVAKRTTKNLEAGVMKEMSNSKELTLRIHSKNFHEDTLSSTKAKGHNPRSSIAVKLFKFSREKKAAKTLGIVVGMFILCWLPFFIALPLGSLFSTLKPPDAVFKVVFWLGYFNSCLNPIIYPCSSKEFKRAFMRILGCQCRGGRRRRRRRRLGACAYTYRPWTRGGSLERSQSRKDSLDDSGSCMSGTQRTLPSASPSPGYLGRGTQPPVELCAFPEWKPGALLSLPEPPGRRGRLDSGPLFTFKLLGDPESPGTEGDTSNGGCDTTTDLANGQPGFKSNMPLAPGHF
T3 sequence (P23944 whole entry): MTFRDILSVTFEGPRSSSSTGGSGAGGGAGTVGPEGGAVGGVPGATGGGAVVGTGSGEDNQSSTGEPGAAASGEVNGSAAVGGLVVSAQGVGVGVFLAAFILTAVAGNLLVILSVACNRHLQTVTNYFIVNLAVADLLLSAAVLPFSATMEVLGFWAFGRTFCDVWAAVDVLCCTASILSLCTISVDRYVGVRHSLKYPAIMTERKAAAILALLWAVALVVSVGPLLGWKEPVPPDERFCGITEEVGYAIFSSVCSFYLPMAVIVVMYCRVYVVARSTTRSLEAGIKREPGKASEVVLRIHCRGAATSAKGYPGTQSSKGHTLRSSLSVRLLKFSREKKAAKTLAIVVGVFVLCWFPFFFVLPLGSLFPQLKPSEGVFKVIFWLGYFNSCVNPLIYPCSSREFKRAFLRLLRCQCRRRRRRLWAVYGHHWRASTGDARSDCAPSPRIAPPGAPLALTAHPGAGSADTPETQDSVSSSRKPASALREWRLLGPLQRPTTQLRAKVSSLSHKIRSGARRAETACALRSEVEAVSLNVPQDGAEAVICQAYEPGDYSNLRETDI
T3 sequence (P43140 whole entry): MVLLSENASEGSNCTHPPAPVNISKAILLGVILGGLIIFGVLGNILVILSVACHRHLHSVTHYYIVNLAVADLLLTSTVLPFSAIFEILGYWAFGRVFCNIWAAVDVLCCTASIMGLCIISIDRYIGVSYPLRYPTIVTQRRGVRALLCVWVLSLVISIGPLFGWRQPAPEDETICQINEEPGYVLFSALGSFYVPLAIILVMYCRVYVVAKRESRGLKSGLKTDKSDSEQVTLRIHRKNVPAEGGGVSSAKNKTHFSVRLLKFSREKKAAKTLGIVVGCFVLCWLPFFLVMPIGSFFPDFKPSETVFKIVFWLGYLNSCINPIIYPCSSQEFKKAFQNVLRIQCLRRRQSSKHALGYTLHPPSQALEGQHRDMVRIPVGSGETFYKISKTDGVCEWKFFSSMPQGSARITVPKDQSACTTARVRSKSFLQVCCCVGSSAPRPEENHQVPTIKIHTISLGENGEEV
Outline: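 Frozen rat cortex membranes (300g then 48000g spins) in Tris pH 7.4 buffer with salts and ascorbate. [3H]prazosin at 1.0 nM final; nonspecific binding with 10 μM phentolamine. Incubated 45 min at 37 °C, then filtered. Ki via Cheng-Prusoff.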

D(1A) dopamine receptor [5] = biological target: T4, D(1A) dopamine receptor (Rattus norvegicus, UniProt P18901); assay: Binding affinity using [125 I] SCH 23982 radioligand competitive binding assay on dopamine receptor D1
[6] = Intrinsic activity relative to dopamine at D-2 receptor.; type: functional
D(1A) dopamine receptor [7] = biological target: T4, D(1A) dopamine receptor; assay: Inhibition of Dopamine receptor D1 activity by functional cyclase assay using cell free homogenate of rat striatum; type: tissue-based
Outline: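 Adenylate cyclase stimulation in cell-free homogenate of rat striatum. EC50 is the concentration giving half-maximal stimulation of cAMP production.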

Rattus norvegicus [8] = assay: Rat rotation experiments were conducted to evaluate rational behavior of the rats by administering at a dose of […] subcutaneously; type: functional
Rattus norvegicus [9] = assay: Rat rotation experiments were conducted to evaluate rational behavior of the rats by administering at a dose of 2.0 umol/kg subcutaneously; type: functional
Outline: (§1)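 Rats with unilateral 6-hydroxydopamine lesions of the nigrostriatal bundle. Compound given subcutaneously or orally at the stated dose. Net contralateral rotations counted over 2 h after dosing and reported as mean ± SEM; negative values indicate ipsilateral turning.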

Rattus norvegicus [10] = assay: Rat rotation experiments were conducted to evaluate rational behavior of the rats by administering at a dose of 40 umol/kg oral; type: functional; outline: as §1
Rattus norvegicus [11] = assay: Rat rotation experiments were conducted to evaluate rational behavior of the rats by administering at a dose of 20 umol/kg oral; type: functional; outline: as §1
Rattus norvegicus [12] = assay: Rat rotation experiments were conducted to evaluate rational behavior of the rats by administering at a dose of 1.0 umol/kg subcutaneously; type: functional; outline: as §1

T4 sequence (P18901 whole entry): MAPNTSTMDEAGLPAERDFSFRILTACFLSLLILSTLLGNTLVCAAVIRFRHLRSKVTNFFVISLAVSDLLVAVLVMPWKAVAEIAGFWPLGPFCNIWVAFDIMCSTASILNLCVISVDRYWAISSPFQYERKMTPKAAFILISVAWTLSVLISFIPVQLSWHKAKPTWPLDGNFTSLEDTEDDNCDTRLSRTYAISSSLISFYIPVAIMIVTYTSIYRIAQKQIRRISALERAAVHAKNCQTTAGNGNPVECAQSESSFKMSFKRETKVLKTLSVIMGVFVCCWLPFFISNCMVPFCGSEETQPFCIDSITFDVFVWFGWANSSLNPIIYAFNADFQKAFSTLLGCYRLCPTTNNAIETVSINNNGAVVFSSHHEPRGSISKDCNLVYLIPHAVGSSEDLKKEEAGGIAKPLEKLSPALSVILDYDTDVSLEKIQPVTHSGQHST
T1 sequence (P61169 whole entry): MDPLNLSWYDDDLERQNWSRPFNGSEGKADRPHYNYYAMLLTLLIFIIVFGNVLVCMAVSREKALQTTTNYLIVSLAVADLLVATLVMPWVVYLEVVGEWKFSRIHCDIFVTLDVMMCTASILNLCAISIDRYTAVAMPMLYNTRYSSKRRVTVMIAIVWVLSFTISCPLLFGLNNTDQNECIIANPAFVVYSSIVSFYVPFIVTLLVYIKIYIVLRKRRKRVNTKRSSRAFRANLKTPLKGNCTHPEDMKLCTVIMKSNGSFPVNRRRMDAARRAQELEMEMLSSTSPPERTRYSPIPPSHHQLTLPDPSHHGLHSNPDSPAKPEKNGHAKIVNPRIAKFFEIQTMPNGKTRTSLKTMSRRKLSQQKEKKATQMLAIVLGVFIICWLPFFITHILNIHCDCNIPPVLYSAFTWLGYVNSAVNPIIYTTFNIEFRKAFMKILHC

## NC[C@@H]1OC(C2CCCCC2)Cc2c1ccc(O)c2O (stereo partly drawn)
D(2) dopamine receptor [1]
  pKi: 5.95
D(2) dopamine receptor [2]
  pEC50: 5.15
[3]
  pKi: < 4.70
[4]
  Ki: > 10 µM
D(1A) dopamine receptor [5]
  pKi: 8.27
[6]
  Intrinsic activity: 85%
D(1A) dopamine receptor [7]
  pEC50: 8.77

## C=CCNC[C@@H]1OC(C2CCCCC2)Cc2c1ccc(O)c2O (stereo partly drawn)
Rattus norvegicus [8]
  Activity: 667
[3]
  pKi: < 4.70
[4]
  Ki: > 10 µM
D(1A) dopamine receptor [5]
  pKi: 5.81
D(1A) dopamine receptor [7]
  pEC50: 7.52

## CC(C)(C)C1Cc2c(ccc(O)c2O)[C@H](CN)O1 (stereo partly drawn)
D(2) dopamine receptor [1]
  pKi: 5.09
D(2) dopamine receptor [2]
  pEC50: < 5.00
Rattus norvegicus [8]
  Activity: 354
[4]
  Ki: > 10 µM
D(1A) dopamine receptor [5]
  pKi: 7.50
D(1A) dopamine receptor [7]
  pEC50: 7.28

## NC[C@H]1O[C@@H](c2ccccc2)Cc2c1ccc(O)c2O
Rattus norvegicus [9]
  Activity: -22
D(2) dopamine receptor [1]
  pKi: 5.34
D(2) dopamine receptor [2]
  pEC50: 5.55
[3]
  pKi: < 4.70
[4]
  Ki: 6.06 µM
[6]
  Intrinsic activity: 96%

## NC[C@@H]1OC(c2ccccc2)Cc2c1ccc(O)c2O (stereo partly drawn)
Rattus norvegicus [10]
  Activity: 1066
D(2) dopamine receptor [1]
  pKi: 6.11
Rattus norvegicus [11]
  Activity: 326
D(2) dopamine receptor [2]
  pEC50: 5.41
Rattus norvegicus [8]
  Activity: 895
[3]
  pKi: 4.74
[4]
  Ki: 10.8 µM
[6]
  Intrinsic activity: 101%
Rattus norvegicus [12]
  Activity: 53

## NC[C@@H]1O[C@H](c2ccccc2)Cc2c1ccc(O)c2O
Rattus norvegicus [9]
  Activity: 1525
[3]
  pKi: 5.59
[4]
  Ki: > 10 µM
[6]
  Intrinsic activity: 98%
Rattus norvegicus [12]
  Activity: 1113
